The source of these data is ChEMBL document CHEMBL4033714, “Discovery of BI 135585, an in vivo efficacious oxazinanone-based 11β hydroxysteroid dehydrogenase type 1 inhibitor” (Bioorg Med Chem, 2017).

Series [1] is described as follows: Half life in rat liver microsomes. The class given is ADME, microsome. On the technique in general: Microsomes from liver hold many membrane-bound enzymes, among them those of drug oxidation.
The target in another series is Cytochrome P450 2D6 (Homo sapiens, UniProt P10635). In words: Inhibition of CYP2D6 (unknown origin). The class given is ADME.
Chain of Cytochrome P450 2D6 (P10635 whole entry): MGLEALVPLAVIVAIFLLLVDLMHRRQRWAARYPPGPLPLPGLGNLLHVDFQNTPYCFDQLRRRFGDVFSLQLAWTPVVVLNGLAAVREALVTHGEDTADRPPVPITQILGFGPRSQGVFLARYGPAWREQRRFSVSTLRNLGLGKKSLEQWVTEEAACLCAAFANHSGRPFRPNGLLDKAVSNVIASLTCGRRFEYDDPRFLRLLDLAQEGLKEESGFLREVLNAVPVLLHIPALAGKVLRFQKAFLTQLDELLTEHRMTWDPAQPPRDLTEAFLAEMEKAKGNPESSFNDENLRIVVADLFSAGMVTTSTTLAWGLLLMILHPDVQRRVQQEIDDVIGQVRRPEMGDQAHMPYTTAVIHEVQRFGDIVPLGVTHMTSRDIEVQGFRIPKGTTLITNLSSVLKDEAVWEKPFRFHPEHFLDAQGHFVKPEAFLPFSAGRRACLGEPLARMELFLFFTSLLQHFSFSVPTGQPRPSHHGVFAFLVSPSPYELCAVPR
Series [2] can be described thus: Half life in cynomolgus monkey liver microsomes. The class given is ADME, Macaca fascicularis, microsome.
A short description of series [3]: Oral bioavailability in cynomolgus monkey. Type of series: ADME, organism-based, Macaca fascicularis. Conditions: in vivo.
Series [4] in a line: Volume of distribution at steady state in iv dosed cynomolgus monkey. The class given is ADME, organism-based, Macaca fascicularis. The settings on record: in vivo, read-out: Vdss.
Another series has as its system Cynomolgus monkey. Kind of series: Dose normalized AUC in iv dosed cynomolgus monkey. The settings on record: in vivo. Type of series: ADME, organism-based, Macaca fascicularis.
Series [5] can be described thus: Half life in human liver microsomes. Type of series: ADME, microsome.
A further series concerns the target hERG (Homo sapiens, UniProt Q12809). Kind of series: Inhibition of human ERG at 10 uM by patch clamp assay relative to control. (In general: The patch-clamp technique gives a direct electrical read-out from membranes.)
Series [6] can be described thus: Clearance in iv dosed cynomolgus monkey. The settings on record: in vivo. The class given is ADME, organism-based, Macaca fascicularis.
Series [7] in a line: Mean residence time in iv dosed cynomolgus monkey. The class given is ADME, organism-based, Macaca fascicularis. Conditions: in vivo.
Series [8] is described as follows: Mean residence time in po dosed cynomolgus monkey. Type of series: ADME, organism-based, Macaca fascicularis. Conditions: in vivo.
A further series has as its target Cytochrome P450 3A4 (Homo sapiens, UniProt P08684). Kind of series: (§1) Inhibition of recombinant CYP3A4 (unknown origin). Type of series: ADME.
For the next series, the target named is CYP3A4 (Homo sapiens, UniProt P08684). Described as §1. The class given is ADME. Conditions: recombinant CYP3A4.
Chain of CYP3A4 (P08684 whole entry): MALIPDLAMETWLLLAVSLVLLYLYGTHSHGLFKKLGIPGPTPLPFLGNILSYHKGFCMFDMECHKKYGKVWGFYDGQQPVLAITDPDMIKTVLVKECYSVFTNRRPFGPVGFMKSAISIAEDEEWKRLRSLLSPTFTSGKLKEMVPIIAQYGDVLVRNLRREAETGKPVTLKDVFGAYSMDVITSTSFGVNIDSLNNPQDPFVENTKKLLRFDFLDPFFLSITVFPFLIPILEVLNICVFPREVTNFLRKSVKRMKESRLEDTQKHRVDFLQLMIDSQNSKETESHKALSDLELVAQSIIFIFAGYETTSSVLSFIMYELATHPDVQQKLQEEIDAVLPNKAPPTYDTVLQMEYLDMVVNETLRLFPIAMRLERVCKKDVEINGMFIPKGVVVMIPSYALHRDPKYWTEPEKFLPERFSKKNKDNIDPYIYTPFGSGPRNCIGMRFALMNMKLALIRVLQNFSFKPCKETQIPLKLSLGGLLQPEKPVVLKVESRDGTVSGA
Another series concerns the target CYP2C9 (Homo sapiens, UniProt P11712). Kind of series: (§2) Inhibition of CYP2C9 (unknown origin). The class given is ADME.
The target of a further series is Cytochrome P450 2C9 (Homo sapiens, UniProt P11712). The series is described as §2. The class given is ADME.
Chain of Cytochrome P450 2C9 (P11712 whole entry): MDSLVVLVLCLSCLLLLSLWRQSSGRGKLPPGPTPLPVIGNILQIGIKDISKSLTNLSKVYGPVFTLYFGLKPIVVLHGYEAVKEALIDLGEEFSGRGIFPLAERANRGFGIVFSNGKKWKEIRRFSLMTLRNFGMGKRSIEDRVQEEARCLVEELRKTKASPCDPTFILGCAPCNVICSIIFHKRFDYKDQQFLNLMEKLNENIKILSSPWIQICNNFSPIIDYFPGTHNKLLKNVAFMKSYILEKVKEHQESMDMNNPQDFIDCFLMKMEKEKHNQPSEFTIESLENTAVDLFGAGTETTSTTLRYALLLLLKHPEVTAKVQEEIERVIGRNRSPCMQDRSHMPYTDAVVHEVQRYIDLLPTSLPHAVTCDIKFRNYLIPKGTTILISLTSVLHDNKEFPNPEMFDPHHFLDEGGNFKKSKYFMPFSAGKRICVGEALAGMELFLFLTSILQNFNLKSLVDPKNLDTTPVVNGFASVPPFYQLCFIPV
Series [9] is described as follows: Oral bioavailability in rat. The class given is ADME, organism-based. The settings on record: in vivo.
The nature of series [10]: Clearance in iv dosed rat. Type of series: ADME, organism-based. The settings on record: in vivo.
Series [11] in a line: Mean residence time in iv dosed rat. The class given is ADME, organism-based. Conditions: in vivo.
Series [12] in a line: Aqueous solubility of the compound. Conditions: aqueous medium; read-out: solubility. The class given is physicochemical. Put shortly:
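Solubility measured in water, with each compound tested as amorphous material.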

For series [13], the target named is Voltage-gated inwardly rectifying potassium channel KCNH2 (Homo sapiens, UniProt Q12809). Kind of series: Inhibition of human ERG.
Chain of Voltage-gated inwardly rectifying potassium channel KCNH2 (Q12809 whole entry): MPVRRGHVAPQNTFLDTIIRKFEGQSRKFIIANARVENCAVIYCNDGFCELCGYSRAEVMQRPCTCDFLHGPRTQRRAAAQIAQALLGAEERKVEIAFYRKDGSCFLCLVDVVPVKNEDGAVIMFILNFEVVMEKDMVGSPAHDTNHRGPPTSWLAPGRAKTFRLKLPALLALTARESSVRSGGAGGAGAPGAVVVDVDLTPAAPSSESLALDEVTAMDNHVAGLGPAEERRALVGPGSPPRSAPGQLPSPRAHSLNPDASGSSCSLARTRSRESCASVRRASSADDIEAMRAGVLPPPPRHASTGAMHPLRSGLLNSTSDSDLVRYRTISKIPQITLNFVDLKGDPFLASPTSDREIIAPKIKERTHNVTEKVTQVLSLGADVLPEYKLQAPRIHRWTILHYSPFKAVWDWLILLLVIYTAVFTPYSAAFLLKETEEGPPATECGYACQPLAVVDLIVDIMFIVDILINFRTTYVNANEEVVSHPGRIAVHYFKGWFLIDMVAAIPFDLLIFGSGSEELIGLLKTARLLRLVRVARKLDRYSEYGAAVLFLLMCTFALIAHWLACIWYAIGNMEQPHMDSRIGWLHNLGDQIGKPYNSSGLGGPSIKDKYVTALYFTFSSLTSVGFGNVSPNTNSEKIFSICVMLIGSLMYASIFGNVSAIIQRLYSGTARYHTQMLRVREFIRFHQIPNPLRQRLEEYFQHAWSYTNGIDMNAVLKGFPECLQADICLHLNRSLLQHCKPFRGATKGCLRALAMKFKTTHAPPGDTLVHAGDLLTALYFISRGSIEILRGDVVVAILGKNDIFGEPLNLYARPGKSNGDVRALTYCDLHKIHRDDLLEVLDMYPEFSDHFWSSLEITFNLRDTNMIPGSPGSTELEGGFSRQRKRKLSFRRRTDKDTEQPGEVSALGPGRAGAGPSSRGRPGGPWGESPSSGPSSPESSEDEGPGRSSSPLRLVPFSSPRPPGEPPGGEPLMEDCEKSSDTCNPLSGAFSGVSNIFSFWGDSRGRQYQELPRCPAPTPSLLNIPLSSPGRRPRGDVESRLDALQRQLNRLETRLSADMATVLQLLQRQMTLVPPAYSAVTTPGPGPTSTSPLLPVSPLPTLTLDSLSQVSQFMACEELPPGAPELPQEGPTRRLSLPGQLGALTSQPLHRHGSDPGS

Converted amounts (≈) assume the structure as drawn.

Chain of CYP2C9 (P11712 whole entry): as the sequence (P11712 whole entry) above
Chain of hERG (Q12809 whole entry): as the sequence (Q12809 whole entry) above
Chain of Cytochrome P450 3A4 (P08684 whole entry): as the sequence (P08684 whole entry) above

On to `COc1ccc([C@H](C)N2CC[C@](CCC(N)=O)(c3ccc(F)cc3)OC2=O)cc1`, for which, in series [1], the half-life amounted to 9 min.
Still for that read-out and setting: under `Cc1ccc([C@H](C)N2CC[C@](CCC(N)=O)(c3ccc(F)cc3)OC2=O)cc1` stands 7.1 min.
As to `C[C@@H](c1ccc(-c2ccc(=O)n(C)c2)cc1)N1CC[C@](CC(C)(C)O)(c2ccccc2)OC1=O`, the half-life in series [1], in series [2] and in series [5] was more than 90 min each time. The IC50 against Cytochrome P450 2D6 is more than 50 µM. Besides, in series [3], the bioavailability was determined as 39%. For the same molecule, the Vd in series [4] amounted to 1.7 L/kg. The AUC/dose in the series on Cynomolgus monkey was found to be 1770 nM·h. On hERG, this molecule showed an inhibition at 10 µM of less than 10%. In series [6], this molecule gave a clearance of 11 mL/min/kg. The MRT in [7] worked out at 162 min; in series [8], 288 min.
On to `C[C@@H](c1ccc(-c2ccccn2)cc1)N1CC[C@](CCCO)(c2ccccc2)OC1=O`, for which, at Cytochrome P450 3A4, the IC50 was 23 µM.
As to `C[C@@H](c1ccc(OC(F)(F)F)cc1)N1CC[C@](CCC(N)=O)(c2ccc(F)cc2)OC1=O`, the half-life in series [1] is more than 60 min.
For `C[C@@H](c1ccc(-c2ccc(C#N)cn2)cc1)N1CC[C@](CC(C)(C)O)(c2ccccc2)OC1=O`, the half-life in series [1], in [2] and in series [5] was more than 90 min in each case. At Cytochrome P450 2D6, the IC50 was more than 50 µM.
On to `C[C@@H](c1ccc(OC(F)F)cc1)N1CC[C@](CC(C)(C)O)(c2ccc(F)cc2)OC1=O`, for which the half-life in series [1] was more than 60 min. Besides, the IC50 on Cytochrome P450 3A4 stood at 6.6 µM.
Consider `Cc1cc(-c2ccc([C@H](C)N3CC[C@](CC(C)(C)O)(c4ccccc4)OC3=O)cc2)cc(C)n1`, for which the values for the half-life in [1], in [2] and in series [5] were more than 45 min, 38 min and more than 45 min, respectively. In addition, the IC50 against Cytochrome P450 2D6 and on CYP3A4 was more than 50 µM each time.
Turning to `Cc1ccc(-c2ccc([C@H](C)N3CC[C@](CC(C)(C)O)(c4ccccc4)OC3=O)cc2)nn1`, the IC50 at CYP2C9, against Cytochrome P450 2D6 and at CYP3A4 was more than 50 µM each time. Moreover, the half-life is more than 45 min in series [1], more than 45 min in series [2] and more than 90 min in series [5]. In [3], this molecule came in with a bioavailability of 70%. For the same molecule, the Vd in series [4] is 1.5 L/kg. This molecule also came in with an AUC/dose with Cynomolgus monkey of 3330 nM·h. At hERG, this molecule showed an inhibition at 10 µM of less than 10%. Also, the clearance in [6] was found to be 5.2 mL/min/kg. Moreover, the MRT is 288 min in series [7] and 318 min in series [8].
As to `C[C@@H](c1ccc(-c2ccc(=O)n(C)c2)cc1)N1CC[C@](CCCO)(c2ccccc2)OC1=O`, on Cytochrome P450 3A4, the IC50 is 10.5 µM.
In turn, `C[C@@H](c1ccc(Br)cc1)N1CC[C@](CC(C)(C)C#N)(c2ccc(F)cc2)OC1=O` had a half-life in [1] of 20.3 min.
On the same count and under the same terms, in the case of `C[C@@H](c1ccc(Br)cc1)N1CC[C@](CCCNS(C)(=O)=O)(c2ccc(F)cc2)OC1=O` it was 11.4 min.
On to `C[C@@H](c1ccc(-c2ccc3ncnn3c2)cc1)N1CC[C@](CC(C)(C)O)(c2ccccc2)OC1=O`, for which the IC50 is more than 50 µM against Cytochrome P450 2C9, more than 50 µM against Cytochrome P450 2D6 and 10 µM on Cytochrome P450 3A4. The half-life in series [1] is more than 90 min; in [2], more than 45 min; in series [5], more than 90 min.
Take `C[C@@H](c1ccc(-c2ccc(F)cn2)cc1)N1CC[C@](CC(C)(C)O)(c2ccccc2)OC1=O`: the half-life in series [1], in [2] and in series [5] was more than 45 min throughout. On Cytochrome P450 2D6, this molecule yielded an IC50 of more than 50 µM.
`C[C@@H](c1ccc(OC(F)F)cc1)N1CC[C@](CCC(N)=O)(c2ccccc2)OC1=O`: the bioavailability in [9] came to 51%. The molecule also showed a clearance in series [10] of 91 mL/min/kg. Also, the half-life in [1] is 50.6 min; in series [5] it was more than 90 min. At Cytochrome P450 3A4, the IC50 was more than 30 µM. The molecule also gave an MRT in [11] of 33 min. For the same molecule, in series [12], the solubility was found to be 1500 µg/mL (≈ 3580 µM).
Take `C[C@@H](c1ccc(-c2cccnc2)cc1)N1CC[C@](CCCO)(c2ccccc2)OC1=O`: the IC50 at Cytochrome P450 3A4 came out at 2.1 µM.
For the molecule `C[C@@H](c1ccc(-c2ccc(C(N)=O)cn2)cc1)N1CC[C@](CC(C)(C)O)(c2ccccc2)OC1=O`, the IC50 against CYP2C9, at Cytochrome P450 2D6 and on CYP3A4 was more than 50 µM in each case. In series [9], this molecule gave a bioavailability of 15%. Also, the figures for the half-life in series [1], in series [2] and in series [5] were more than 45 min, more than 45 min and more than 90 min, respectively.
Regarding `C[C@@H](c1ccc(-c2cncc(F)c2)cc1)N1CC[C@](CCCO)(c2ccccc2)OC1=O`, on Cytochrome P450 3A4, the IC50 worked out at 11 µM.
In turn, `C[C@@H](c1ccc(Br)cc1)N1CC[C@](CCO)(c2ccc(F)cc2)OC1=O` came in with a half-life in [1] of 25 min. Moreover, the IC50 at Cytochrome P450 3A4 was more than 30 µM.
In [9], `C[C@@H](c1ccc(Br)cc1)N1CC[C@](CCC(N)=O)(c2ccc(F)cc2)OC1=O` showed a bioavailability of 42%. The same molecule returned a clearance in series [10] of 49 mL/min/kg. For the same molecule, the IC50 was 6.3 µM in [13] and more than 30 µM on Cytochrome P450 3A4. Also, the half-life in series [1] was 36.1 min; in series [5], more than 90 min. Moreover, in series [11], the MRT came to 72 min. In addition, the solubility in series [12] amounted to 300 µg/mL (≈ 668 µM).
In the case of `C[C@@H](c1ccc(Br)cc1)N1CC[C@](CC(C)(C)O)(c2ccc(F)cc2)OC1=O`, the half-life in series [1] is 53 min. At Cytochrome P450 3A4, the IC50 came out at 3.5 µM.
For `Cc1ncc(-c2ccc([C@H](C)N3CC[C@](CC(C)(C)O)(c4ccccc4)OC3=O)cc2)cn1`, the IC50 against CYP2C9, against Cytochrome P450 2D6 and on CYP3A4 was more than 50 µM each time. In addition, the half-life in [1], in series [2] and in series [5] was more than 90 min throughout. The molecule further showed a bioavailability in [3] of 96%. Also, the Vd in series [4] was 1.7 L/kg. The AUC/dose in the series with Cynomolgus monkey came out at 2070 nM·h. At hERG, this molecule gave an inhibition at 10 µM of 12%. In series [6], this molecule had a clearance of 8.1 mL/min/kg. Moreover, the MRT in series [7] stood at 210 min; in [8], 288 min.
Turning to `Cc1cnc(-c2ccc([C@H](C)N3CC[C@](CC(C)(C)O)(c4ccccc4)OC3=O)cc2)cn1`, the IC50 against Cytochrome P450 2C9 is 33 µM; at Cytochrome P450 2D6 it was more than 50 µM; on Cytochrome P450 3A4 it was more than 50 µM. In addition, the half-life was 16 min in [1], 38 min in series [2] and more than 90 min in series [5].
With `C[C@@H](c1ccc(-c2ccncc2)cc1)N1CC[C@](CCCO)(c2ccccc2)OC1=O`, the IC50 on Cytochrome P450 3A4 turned out to be 1.8 µM.
Consider `COc1ccc(-c2ccc([C@H](C)N3CC[C@](CCCO)(c4ccccc4)OC3=O)cc2)cn1`, for which the IC50 at Cytochrome P450 3A4 is more than 30 µM.
In series [9], `C[C@@H](c1ccc(OC(F)F)cc1)N1CC[C@](CC(C)(C)O)(c2ccccc2)OC1=O` came in with a bioavailability of 57%. For the same molecule, in [10], the clearance is 23 mL/min/kg. The values for the half-life in [1] and in series [5] were more than 60 min and more than 90 min, respectively. The IC50 at Cytochrome P450 3A4 worked out at 10 µM. Moreover, the MRT in [11] turned out to be 50.4 min. The solubility in series [12] is 260 µg/mL (≈ 620 µM).
For `COc1ccc(-c2ccc([C@H](C)N3CC[C@](CC(C)(C)O)(c4ccccc4)OC3=O)cc2)cn1`, the IC50 against Cytochrome P450 2D6 was more than 50 µM.
For `Cc1cc(-c2ccc([C@H](C)N3CC[C@](CCCO)(c4ccccc4)OC3=O)cc2)cc(C)n1`, the half-life in series [1] came to 13 min. In addition, the IC50 on Cytochrome P450 3A4 was more than 30 µM.
`C[C@@H](c1ccc(OC(F)F)cc1)N1CC[C@](CCC(N)=O)(c2ccc(F)cc2)OC1=O`: the bioavailability in series [9] came out at 77%. The clearance in series [10] was 67 mL/min/kg. The IC50 was found to be 5.3 µM in [13] and 27 µM at Cytochrome P450 3A4. Also, the half-life was more than 60 min in series [1] and more than 90 min in series [5]. Also, the MRT in [11] is 50.4 min. For the same molecule, in series [12], the solubility came out at 460 µg/mL (≈ 1050 µM).

By half-life is commonly meant how long it takes for the measured level to halve. As usually defined, the IC50 is the concentration needed to halve the response being measured. As usually defined, the bioavailability is the share of a dose that reaches the circulation, judged against a reference dose that is usually intravenous. One may read the inhibition as the drop in the measured response relative to a control, in per cent. As usually defined, the clearance is a measure of how efficiently the substance is removed, as volume per time. The MRT is the average time that molecules of a dose stay in the body. What is called solubility is how much of the substance goes into solution per volume.
